Data as given in ChEMBL document CHEMBL1145941, “Design, synthesis, and biological evaluation of indenoisoquinoline topoisomerase I inhibitors featuring polyamine side chains on the lactam nitrogen” (2003).

Tests used:
DU-145 = assay: Cytotoxicity against human prostate DU-145 cancer cell lines.; assay type: functional
[1] = tested on: Panel (Carcinoma cell lines); assay: Mean graph midpoint for growth inhibition of all human cancer cell lines.; assay type: functional; parameters: unit: µM
How it was run: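 Mean graph midpoint from the NCI screen, about 55 human cancer cell lines, test range 10^-8 to 10^-4 M. Computed as the average GI50 across all lines tested, with GI50 values below or above the range set to 10^-8 M or 10^-4 M.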

SF-539 = assay: Cytotoxicity against human CNSSF-539 cancer cell lines.; assay type: functional
SN12C = assay: Cytotoxicity against human renal SN12C cancer cell lines.; assay type: functional
UACC-62 = assay: Cytotoxicity against human melanoma UACC-62 cancer cell lines.; assay type: functional
HCT-116 = assay: Cytotoxicity against human colon HCT116 cancer cell lines.; assay type: functional
[2] = biological target: T1, DNA topoisomerase 1 (Homo sapiens) (UniProt P11387); assay: Inhibitory activity against DNA topoisomerase I; greater activity than the parent compound 1
T1 sequence (whole entry): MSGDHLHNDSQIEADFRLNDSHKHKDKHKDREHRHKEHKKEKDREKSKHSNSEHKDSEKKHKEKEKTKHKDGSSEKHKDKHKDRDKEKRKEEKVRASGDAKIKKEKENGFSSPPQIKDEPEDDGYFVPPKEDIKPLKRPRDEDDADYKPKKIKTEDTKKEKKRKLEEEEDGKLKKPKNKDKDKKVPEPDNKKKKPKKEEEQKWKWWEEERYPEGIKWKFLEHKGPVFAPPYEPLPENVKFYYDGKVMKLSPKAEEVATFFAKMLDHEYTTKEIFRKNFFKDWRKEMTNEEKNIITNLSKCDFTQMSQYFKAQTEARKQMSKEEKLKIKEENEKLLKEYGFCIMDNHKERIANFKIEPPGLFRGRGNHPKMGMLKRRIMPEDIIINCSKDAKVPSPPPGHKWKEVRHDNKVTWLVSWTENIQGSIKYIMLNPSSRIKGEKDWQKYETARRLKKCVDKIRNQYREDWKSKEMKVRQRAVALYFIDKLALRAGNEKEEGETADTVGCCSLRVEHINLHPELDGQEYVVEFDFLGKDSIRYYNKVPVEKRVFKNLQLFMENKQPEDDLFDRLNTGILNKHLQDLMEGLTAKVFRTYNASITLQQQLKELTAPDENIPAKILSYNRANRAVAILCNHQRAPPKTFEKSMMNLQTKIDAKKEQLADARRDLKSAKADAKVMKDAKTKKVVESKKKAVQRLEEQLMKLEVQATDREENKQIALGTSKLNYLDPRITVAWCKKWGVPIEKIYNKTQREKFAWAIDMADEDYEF

OVCAR-3 = assay: Cytotoxicity against human ovarian OVCAR-3 cancer cell lines.; assay type: functional
HOP-62 = assay: Cytotoxicity was determined in human lung HOP-62 cancer cell lines; assay type: functional
MDA-MB-435 = assay: Cytotoxicity against human breast […] cancer cell lines.; assay type: functional
[3] = biological target: T1, DNA topoisomerase 1 (Homo sapiens); assay: Compound was tested for its inhibitory activity against DNA topoisomerase I; No activity

| SMILES | Activity [2] | Activity [3] | GI50 (DU-145) | MGM [1] | GI50 (SF-539) | GI50 (SN12C) | GI50 (UACC-62) | GI50 (HCT-116) | GI50 (OVCAR-3) | GI50 (HOP-62) | GI50 (MDA-MB-435) |
| --- | --- | --- | --- | --- | --- | --- | --- | --- | --- | --- | --- |
| COc1cc2c3c(n(CCCOC(=O)C(F)(F)F)c(=O)c2cc1OC)-c1cc2c(cc1C3=O)OCO2 | greater activity than compound 1 |  | 660 nM | 0.15 | < 10 nM | < 10 nM | < 10 nM | 18 nM | 70 nM | < 10 nM | 30 nM |
| COc1cc2c3c(n(C)c(=O)c2cc1OC)-c1cc2c(cc1C3=O)OCO2 |  |  | 37000 nM | 20 | 41000 nM | 68000 nM | 4200 nM | 35000 nM |  | 1300 nM | 96000 nM |
| C[C@@]1(O)C(=O)OCc2c1cc1n(c2=O)Cc2cc3ccccc3nc2-1 | greater activity than compound 1 |  | < 10 nM | 0.04 | < 10 nM | 20 nM | < 10 nM | 30 nM | 220 nM | < 10 nM | 40 nM |
| COc1cc2c3c(n(CCCN(CCO)CCO)c(=O)c2cc1OC)-c1cc2c(cc1C3=O)OCO2.Cl |  |  | < 10 nM | 0.07 | < 10 nM | < 10 nM | < 10 nM | < 10 nM | 130 nM | < 10 nM | 80 nM |
| COc1cc2c3c(n(CCCNCCCNCCCN)c(=O)c2cc1OC)-c1cc2c(cc1C3=O)OCO2.Cl.Cl.Cl |  |  | > 100000 nM | 59 | > 100000 nM | 33000 nM | 44000 nM | 43000 nM | 880 nM |  | 68000 nM |
| COc1cc2c3c(n(CCCNCC(OC)OC)c(=O)c2cc1OC)-c1cc2c(cc1C3=O)OCO2 | greater activity than compound 1 |  | 540 nM | 2.1 | 6700 nM |  | 2860 nM | 180 nM | 6900 nM | 450 nM | 10800 nM |
| COc1cc2c3c(n(CCCNCCNCCCN)c(=O)c2cc1OC)-c1cc2c(cc1C3=O)OCO2.Cl.Cl.Cl |  |  | 4600 nM | 3 | 8600 nM | 1700 nM | 1900 nM | 1300 nM | 8100 nM | 2900 nM | 3400 nM |
| COc1cc2c3c(n(CCN(C)C)c(=O)c2cc1OC)-c1cc2c(cc1C3=O)OCO2.O=CO |  |  | 1900 nM | 3.1 | 900 nM | 4400 nM | 1200 nM | 660 nM | 10000 nM | 1100 nM | 6100 nM |
| COc1cc2c3c(n(CCCN(C)C)c(=O)c2cc1OC)-c1cc2c(cc1C3=O)OCO2 | greater activity than compound 1 |  | 140 nM | 0.35 | 190 nM | 900 nM | 540 nM | 120 nM | 1400 nM | 18 nM | 650 nM |
| COc1cc2c3c(n(CCCNCCCNCCCNCCCN)c(=O)c2cc1OC)-c1cc2c(cc1C3=O)OCO2.Cl.Cl.Cl.Cl |  | No activity | 1400 nM | 2 |  | 1600 nM | 1700 nM | 1500 nM | 1600 nM | 3000 nM | 1400 nM |

The next lines start with results.

| Activity [2] | Activity [3] | SMILES | GI50 (DU-145) | MGM [1] | GI50 (SF-539) | GI50 (SN12C) | GI50 (UACC-62) | GI50 (HCT-116) | GI50 (OVCAR-3) | GI50 (HOP-62) | GI50 (MDA-MB-435) |
| --- | --- | --- | --- | --- | --- | --- | --- | --- | --- | --- | --- |
| greater activity than compound 1 |  | COc1cc2c3c(n(CCCNCCCN)c(=O)c2cc1OC)-c1cc2c(cc1C3=O)OCO2 | 3100 nM | 3.2 | 1200 nM | 2300 nM | 3400 nM | 1300 nM | 3100 nM | 1600 nM | 2500 nM |
| greater activity than compound 1 |  | COc1cc2c3c(n(CCCNCCN)c(=O)c2cc1OC)-c1cc2c(cc1C3=O)OCO2.Cl.Cl | 720 nM | 0.88 | 430 nM | 370 nM | 650 nM | 560 nM | 700 nM | 380 nM | 1600 nM |
| greater activity than compound 1 |  | COc1cc2c3c(n(CCCNCCCNCCN)c(=O)c2cc1OC)-c1cc2c(cc1C3=O)OCO2.Cl.Cl.Cl | 52000 nM | 41 | 38000 nM | 20000 nM | 37000 nM | 23000 nM | 20000 nM |  | 38000 nM |
| greater activity than compound 1 |  | COc1cc2c3c(n(CCN)c(=O)c2cc1OC)-c1cc2c(cc1C3=O)OCO2.Cl | 400 nM | 0.34 | 1300 nM | 360 nM | 140 nM | 68 nM | 860 nM | 580 nM |  |
| greater activity than compound 1 |  | COc1cc2c3c(n(CCCNCCNCCN)c(=O)c2cc1OC)-c1cc2c(cc1C3=O)OCO2.Cl.Cl.Cl | 1200 nM | 2.4 | 550 nM | 2500 nM | 2600 nM | 900 nM | 1700 nM | 2800 nM | 2700 nM |
